Data as given in ChEMBL document CHEMBL3734704, “Synthesis and Biological Evaluation of Novel Bouchardatine Derivatives as Potential Adipogenesis/Lipogenesis Inhibitors for Antiobesity Treatment” (J Med Chem, 2015).
Activity calls are given as the source filed them. The rule behind the calls is not given here.

Key:
3T3-L1 [1] = experiment: Inhibition of cell differentiation in mouse 3T3L1 cells assessed as delayed time point of cell contact inhibition at 0.5 uM for 9 days; assay type: functional
How it was run: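 3T3-L1 preadipocytes were induced to differentiate (IBMX/dexamethasone/insulin for 3 days, then insulin) with compound added from day 0 at 0.5 or 5 µM; DMSO vehicle served as control. Cells were collected and counted every day to follow proliferation and to find when contact inhibition resumed.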

[2] = Decrease in triglyceride level in mouse 3T3L1 cells during all developmental stages at 0.5 uM for 9 days; assay type: functional, cell-based; conditions: 3T3-L1
How it was run: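 During 3T3-L1 differentiation with compound present (0.5 µM, or 5 µM for one compound), cells were collected and counted every day and triglyceride content was measured by TG assay.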

HepG2 = experiment: Decrease in triglyceride level in human HepG2 cells at 10 uM after 24 hrs by GPO-POD assay in presence of 0.5 mM oleic acid sodium; assay type: functional
How it was run: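 HepG-2 cells seeded, then after 24 h exposed to 0.5 mM oleic acid sodium plus compound (1 µM; dose series up to 10 µM) for 24 h, DMSO vehicle. Cells lysed in 0.2% Triton X-100 for 1 h, sonicated, centrifuged. Triglyceride measured by GPO-POD kit and cholesterol by kit, both normalized to BCA protein; n = 3.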

[3] = Decrease in triglyceride level in mouse 3T3L1 cells at 1 uM measured during 0 to 3 days by oil red O staining based microscopic analysis; assay type: functional, cell-based; conditions: 3T3-L1
How it was run: (§1)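 3T3-L1 cells given 1 µM compound during day 0-3, 0-6, 0-9, 3-6, 3-9 or 6-9 of differentiation. On Day 9, intracellular lipid measured by TG assay (Triton lysate, GPO-POD kit, per protein) and by Oil Red O staining with microscopy; n = 3.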

[4] = Decrease in triglyceride level in mouse 3T3L1 cells at 1 uM measured during 6 to 9 days by oil red O staining based microscopic analysis; assay type: functional, cell-based; conditions: 3T3-L1; how it was run: as §1
3T3-L1 [5] = experiment: Inhibition of adipogenesis in mouse 3T3L1 cells assessed as reduction in mature adipocytes number at 1 uM measured during 0 to 3,0 to 6,0 to 9, 3 to 6, 3 to 9 and 6 to 9 days by oil red O staining based microscopic analysis; assay type: functional, cell-based
How it was run: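 Differentiation was induced two days post-confluence (day 0) with IBMX/dexamethasone/insulin for 3 days, then insulin medium. Compound at 1 µM was present during days 0-3, 0-6, 0-9, 3-6, 3-9 or 6-9. On day 9, cells were fixed in 4% formaldehyde, stained with Oil Red O for 30 min, and imaged by microscopy. A TG assay was also run; DMSO vehicle served as control.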

[6] = Cell cycle arrest in mouse 3T3L1 cells assessed as number of cells at G2/M phase at 0.3 uM after 24 hrs by flow cytometry (reference value: 37.2%); assay type: functional, cell-based; conditions: 3T3-L1
[7] = Cell cycle arrest in mouse 3T3L1 cells assessed as number of cells at G2/M phase at 1 uM after 24 hrs by flow cytometry (reference value: 37.2%); assay type: functional, cell-based; conditions: 3T3-L1
[8] = Cell cycle arrest in mouse 3T3L1 cells assessed as number of cells at G0/G1 phase at 0.3 uM after 24 hrs by flow cytometry (reference value: 37.6%); assay type: functional, cell-based; conditions: 3T3-L1
3T3-L1 [9] = experiment: Induction of apoptosis in mouse 3T3L1 cells assessed as late apoptotic cells at 3 uM after 24 hrs by annexin-V-FITC and PI staining based flow cytometry (reference value: 0.03%); assay type: functional
3T3-L1 [10] = experiment: Induction of apoptosis in mouse 3T3L1 cells assessed as viable cells at 0.3 uM after 24 hrs by annexin-V-FITC and PI staining based flow cytometry (reference value: 98.95%); assay type: functional; conditions: 3T3-L1, 24 h, read-out: Activity
3T3-L1 [11] = experiment: Induction of apoptosis in mouse 3T3L1 cells assessed as late apoptotic cells at 1 uM after 24 hrs by annexin-V-FITC and PI staining based flow cytometry (reference value: 0.03%); assay type: functional
[12] = Downregulation of PPAR-gamma mRNA level in mouse 3T3L1 cells at 0.3 to 3 uM after 24 hrs by RT-PCR analysis; assay type: functional, cell-based; conditions: 3T3-L1
How it was run: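 3T3-L1 preadipocytes in adipogenic cocktail with compound (0.3-3.0 µM; 3 µM for the 2 h and 24 h time course). Total RNA extracted, cDNA made from 1 µg RNA with oligo primer, then PCR: 95 °C 10 min, 35 cycles of 95 °C 30 s, annealing 45 s, 72 °C 1 min, final 72 °C 10 min. Normalized to actin; n = 3.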

[13] = Downregulation of SREBP-1c level in mouse 3T3L1 cells at 0.3 to 3 uM after 3 days by western blot analysis; assay type: functional, cell-based; conditions: 3T3-L1
How it was run: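 3T3-L1 preadipocytes incubated in adipogenic cocktail with or without compound (0.3, 1.0, 3.0 µM) for the stated periods. Protein levels measured by Western blot (RIPA lysis, PVDF, BSA block, primary 16 h at 4 °C, HRP secondary), normalized to GAPDH/Tubulin and expressed relative to controls; n = 3.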

[14] = biological target: T1, Serine/threonine-protein kinase STK11 (Mus musculus) (UniProt Q9WTK7); experiment: Activation of LKB1-mediated AMPK in mouse 3T3L1 cells assessed as increase in phophorylated AMPK alpha at Thr 172 residue level at 3 uM after 10 mins by western blot analysis; assay type: cell-based; conditions: 3T3-L1
T1 sequence (whole entry): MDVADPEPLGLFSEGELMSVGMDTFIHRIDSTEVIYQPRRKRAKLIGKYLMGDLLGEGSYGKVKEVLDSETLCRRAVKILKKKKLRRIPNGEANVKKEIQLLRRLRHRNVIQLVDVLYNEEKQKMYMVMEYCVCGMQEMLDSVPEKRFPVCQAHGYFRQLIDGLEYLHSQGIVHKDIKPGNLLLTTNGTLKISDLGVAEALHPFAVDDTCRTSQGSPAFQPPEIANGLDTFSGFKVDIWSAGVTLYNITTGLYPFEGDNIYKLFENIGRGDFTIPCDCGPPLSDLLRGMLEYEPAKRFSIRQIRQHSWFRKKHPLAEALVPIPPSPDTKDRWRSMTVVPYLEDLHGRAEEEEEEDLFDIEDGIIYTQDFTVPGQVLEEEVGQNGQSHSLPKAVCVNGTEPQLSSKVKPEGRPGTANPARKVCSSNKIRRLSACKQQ
How it was run: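 3T3-L1 preadipocytes held in adipogenic cocktail with or without compound at 3 µM, time course (10 min, 2 h, 24 h) during differentiation. Lysis in RIPA with protease/phosphatase inhibitors, SDS-PAGE, PVDF, BSA block, primary antibody 16 h at 4 °C, HRP secondary. Bands normalized to GAPDH, with the 10 min DMSO group set as 100%; n = 3.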

[15] = Decrease in triglyceride accumulation in mouse 3T3L1 cells at 10 uM for 3 days oil red O staining based microscopic analysis; assay type: functional, cell-based; conditions: 3T3-L1
How it was run: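 3T3-L1 cells differentiated from 2 days post-confluence with IBMX/dexamethasone/insulin cocktail for 3 days, then insulin medium to Day 6. Compounds at 1 and 10 µM added Day 0 for 3 days. Triglyceride read on Day 6 with Oil Red O (formaldehyde fixation, 30 min stain, isopropanol extraction, OD 510 nm); n = 3.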

[16] = Cytotoxicity against mouse 3T3L1 cells preadipocytes assessed as cell viability at 1 to 10 uM for 24, 48 and 72 hrs by LDH release assay relative to control; conditions: 3T3-L1 preadipocyte cells

- Activity [14]: Active
Structure (SMILES): O=Cc1c(-c2nc(NCCN3CCCC3)c3ccccc3n2)[nH]c2ccccc12
- Time (3T3-L1 [1]): 6 days
- inhibition [2]: Active
- inhibition (INH) (HepG2): 32%
- inhibition [3]: 85%
- inhibition [4]: 60%
- inhibition (3T3-L1 [5]): Active
- Activity [6]: 40.2%
- Activity [7]: 46.9%
- Activity [8]: 51.8%
- Activity (3T3-L1 [9]): 0.42%
- viability at 0.3 µM (3T3-L1 [10]): 96.5%
- Activity (3T3-L1 [11]): 0.25%
- inhibition [12]: Active
- inhibition [13]: Active
- inhibition [15]: 94.9%
- viability at 72 h, 10 µM [16]: 83%
